Reference: ChEMBL document CHEMBL4689842, “EUbOPEN Chemogenomics Library wave 1” (2021)

Test system: U2OS
Assay: Multiplex assay against U2OS
Assay type: toxicity, cell-based
Conditions: human
In short: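 Live cells carried four stains from seeding: Hoechst33342, BioTracker Green Microtubule Cytoskeleton Dye, MitoTracker Red and Annexin V Alexa Fluor 680. They were imaged on a CQ1 microscope at 37°C and 5% CO2 after compound addition. Using CellPathfinder machine-learning gating, cells were split into Hoechst high-intensity objects or normal cells, normal cells into healthy, pyknosed or fragmented nuclei, and pyknosed cells into mitotic or apoptotic; tubulin, mitochondrial-mass and membrane-permeability phenotypes are per cents of healthy-nucleus cells.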

[1] = 12 h, 1 µM, compound concentration 1 uM, replicate 1
[2] = 12 h, 1 µM, compound concentration 1 uM, replicate 2
[3] = 12 h, 10 µM, compound concentration 10 uM, replicate 1
[4] = 12 h, 10 µM, compound concentration 10 uM, replicate 2
[5] = 24 h, 1 µM, compound concentration 1 uM, replicate 1
[6] = 24 h, 1 µM, compound concentration 1 uM, replicate 2
[7] = 24 h, 10 µM, compound concentration 10 uM, replicate 1
[8] = 24 h, 10 µM, compound concentration 10 uM, replicate 2
[9] = 48 h, 1 µM, compound concentration 1 uM, replicate 1
[10] = 48 h, 1 µM, compound concentration 1 uM, replicate 2
[11] = 48 h, 10 µM, compound concentration 10 uM, replicate 1
[12] = 48 h, 10 µM, compound concentration 10 uM, replicate 2

`CN1CCN(CCOc2cc(OC3CCOCC3)c3c(Nc4c(Cl)ccc5c4OCO5)ncnc3c2)CC1` [SARACATINIB] was tested, and the “Population Apoptotic (%)” value [1] was 48%, the “Population Fragmented Nuclei (%)” value [1] was 15% and the “Population Healthy Nuclei (%)” value [1] was 69%. The “Population Hoechst High Intensity Objects (%)” value [1] was 5%, the “Population Membrane Permeable-Phenotype (%)” value [1] was 5% and the “Population Mitochondria Different-Phenotype (%)” value [1] was 20%. The “Population Mitotic Cells (%)” value [1] was 51%, the “Population Normal (%)” value [1] was 94% and the “Population Pyknosed Nuclei (%)” value [1] was 15%. For the same molecule, the “Population Tubulin-Different-Phenotype (%)” value [1] was 15%, the “Total Cell Count” value [1] was 138 and the “Population Apoptotic (%)” value [2] was 70%. The “Population Fragmented Nuclei (%)” value [2] was 9%, the “Population Healthy Nuclei (%)” value [2] was 72% and the “Population Hoechst High Intensity Objects (%)” value [2] was 10%. The “Population Membrane Permeable-Phenotype (%)” value [2] was 0%, the “Population Mitochondria Different-Phenotype (%)” value [2] was 23% and the “Population Mitotic Cells (%)” value [2] was 30%. The “Population Normal (%)” value [2] was 90%, the “Population Pyknosed Nuclei (%)” value [2] was 18% and the “Population Tubulin-Different-Phenotype (%)” value [2] was 10%. For the same molecule, the “Population Apoptotic (%)” value [3] was 63%, the “Population Fragmented Nuclei (%)” value [3] was 15% and the “Population Healthy Nuclei (%)” value [3] was 57%. For the same molecule, the “Population Hoechst High Intensity Objects (%)” value [3] was 8%, the “Population Membrane Permeable-Phenotype (%)” value [3] was 29% and the “Population Mitochondria Different-Phenotype (%)” value [3] was 89%. The “Population Mitotic Cells (%)” value [3] was 36%, the “Population Normal (%)” value [3] was 91% and the “Population Pyknosed Nuclei (%)” value [3] was 26%. For the same molecule, the “Population Tubulin-Different-Phenotype (%)” value [3] was 100%, the “Total Cell Count” value [3] was 184 and the “Population Apoptotic (%)” value [4] was 75%. For the same molecule, the “Population Fragmented Nuclei (%)” value [4] was 9%, the “Population Healthy Nuclei (%)” value [4] was 71% and the “Population Hoechst High Intensity Objects (%)” value [4] was 7%. The “Population Membrane Permeable-Phenotype (%)” value [4] was 21%, the “Population Mitochondria Different-Phenotype (%)” value [4] was 100% and the “Population Mitotic Cells (%)” value [4] was 25%. The “Population Normal (%)” value [4] was 92%, the “Population Pyknosed Nuclei (%)” value [4] was 18% and the “Total Cell Count” value [4] was 60. The “Population Apoptotic (%)” value [5] was 44%, the “Population Healthy Nuclei (%)” value [5] was 71% and the “Population Hoechst High Intensity Objects (%)” value [5] was 4%. For the same molecule, the “Population Membrane Permeable-Phenotype (%)” value [5] was 4%, the “Population Mitochondria Different-Phenotype (%)” value [5] was 17% and the “Population Mitotic Cells (%)” value [5] was 55%. For the same molecule, the “Population Normal (%)” value [5] was 95%, the “Population Pyknosed Nuclei (%)” value [5] was 13% and the “Population Tubulin-Different-Phenotype (%)” value [5] was 11%. The “Total Cell Count” value [5] was 139, the “Population Apoptotic (%)” value [6] was 50% and the “Population Fragmented Nuclei (%)” value [6] was 14%. For the same molecule, the “Population Healthy Nuclei (%)” value [6] was 67%, the “Population Hoechst High Intensity Objects (%)” value [6] was 8% and the “Population Membrane Permeable-Phenotype (%)” value [6] was 6%. For the same molecule, the “Population Mitochondria Different-Phenotype (%)” value [6] was 13%, the “Population Mitotic Cells (%)” value [6] was 50% and the “Population Normal (%)” value [6] was 91%. The “Population Pyknosed Nuclei (%)” value [6] was 18%, the “Population Tubulin-Different-Phenotype (%)” value [6] was 4% and the “Population Apoptotic (%)” value [7] was 76%. For the same molecule, the “Population Fragmented Nuclei (%)” value [7] was 18%, the “Population Healthy Nuclei (%)” value [7] was 60% and the “Population Hoechst High Intensity Objects (%)” value [7] was 5%. The “Population Membrane Permeable-Phenotype (%)” value [7] was 35%, the “Population Mitochondria Different-Phenotype (%)” value [7] was 97% and the “Population Mitotic Cells (%)” value [7] was 23%. The “Population Normal (%)” value [7] was 94%, the “Population Pyknosed Nuclei (%)” value [7] was 20% and the “Population Tubulin-Different-Phenotype (%)” value [7] was 100%. The “Total Cell Count” value [7] was 224, the “Population Apoptotic (%)” value [8] was 85% and the “Population Fragmented Nuclei (%)” value [8] was 11%. The “Population Healthy Nuclei (%)” value [8] was 54%, the “Population Hoechst High Intensity Objects (%)” value [8] was 8% and the “Population Membrane Permeable-Phenotype (%)” value [8] was 21%. The “Population Mitochondria Different-Phenotype (%)” value [8] was 96%, the “Population Mitotic Cells (%)” value [8] was 14% and the “Population Normal (%)” value [8] was 91%. The “Population Pyknosed Nuclei (%)” value [8] was 34%, the “Population Tubulin-Different-Phenotype (%)” value [8] was 93% and the “Total Cell Count” value [8] was 70. The “Population Apoptotic (%)” value [9] was 56%, the “Population Fragmented Nuclei (%)” value [9] was 13% and the “Population Healthy Nuclei (%)” value [9] was 67%. For the same molecule, the “Population Hoechst High Intensity Objects (%)” value [9] was 5%, the “Population Membrane Permeable-Phenotype (%)” value [9] was 5% and the “Population Mitochondria Different-Phenotype (%)” value [9] was 12%. The “Population Mitotic Cells (%)” value [9] was 44%, the “Population Normal (%)” value [9] was 94% and the “Population Pyknosed Nuclei (%)” value [9] was 18%. The “Population Tubulin-Different-Phenotype (%)” value [9] was 7%, the “Population Apoptotic (%)” value [10] was 38% and the “Population Fragmented Nuclei (%)” value [10] was 10%. For the same molecule, the “Population Healthy Nuclei (%)” value [10] was 73%, the “Population Hoechst High Intensity Objects (%)” value [10] was 6% and the “Population Membrane Permeable-Phenotype (%)” value [10] was 13%. The “Population Mitochondria Different-Phenotype (%)” value [10] was 16%, the “Population Mitotic Cells (%)” value [10] was 61% and the “Population Normal (%)” value [10] was 93%. For the same molecule, the “Population Pyknosed Nuclei (%)” value [10] was 15%, the “Population Tubulin-Different-Phenotype (%)” value [10] was 14% and the “Population Apoptotic (%)” value [11] was 70%. For the same molecule, the “Population Fragmented Nuclei (%)” value [11] was 24%, the “Population Healthy Nuclei (%)” value [11] was 36% and the “Population Hoechst High Intensity Objects (%)” value [11] was 7%. For the same molecule, the “Population Membrane Permeable-Phenotype (%)” value [11] was 36%, the “Population Mitochondria Different-Phenotype (%)” value [11] was 88% and the “Population Mitotic Cells (%)” value [11] was 29%. For the same molecule, the “Population Normal (%)” value [11] was 92%, the “Population Pyknosed Nuclei (%)” value [11] was 38% and the “Population Tubulin-Different-Phenotype (%)” value [11] was 96%. For the same molecule, the “Total Cell Count” value [11] was 278, the “Population Apoptotic (%)” value [12] was 73% and the “Population Fragmented Nuclei (%)” value [12] was 9%. The “Population Healthy Nuclei (%)” value [12] was 53%, the “Population Hoechst High Intensity Objects (%)” value [12] was 15% and the “Population Membrane Permeable-Phenotype (%)” value [12] was 48%. The “Population Mitochondria Different-Phenotype (%)” value [12] was 100%, the “Population Mitotic Cells (%)” value [12] was 26% and the “Population Normal (%)” value [12] was 84%. For the same molecule, the “Population Pyknosed Nuclei (%)” value [12] was 37%, the “Population Tubulin-Different-Phenotype (%)” value [12] was 90% and the “Total Cell Count” value [12] was 89.
